Reference: ChEMBL document CHEMBL4007430, “Synthesis and Cytostatic and Antiviral Profiling of Thieno-Fused 7-Deazapurine Ribonucleosides” (J Med Chem, 2017)

Tests used:
[1] = Drug level in human HCT116 cells at 1 umol/L measured per 5 x 10^5 cells after 1 hr by UPLC-MS/MS analysis; format: ADME, cell-based; settings: hct-116, 1 h, 1 µM
CCRF-CEM [2] = assay: Cell cycle arrest in human CCRF-CEM cells assessed as accumulation at G0/G1 phase at 5 times IC50 after 24 hrs by propidium iodide staining-based flow cytometric analysis (reference value: 41.11%); format: functional
CCRF-CEM [3] = assay: Induction of apoptosis in human CCRF-CEM cells assessed as accumulation at subG1 phase at 5 times IC50 after 24 hrs by propidium iodide staining-based flow cytometric analysis (reference value: 2.32%); format: functional
[4] = Cytotoxicity against human K562-TAX cells assessed as cell growth inhibition after 72 hrs by MTS assay; format: functional, cell-based
Method in brief: (§1)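 Cells were exposed to compound for 3 days, then stained with MTS as a quantitative metabolic read-out. IC50 is the concentration that inhibits cell growth by 50%.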

HCT-116 [5] = assay: Cytotoxicity against human HCT116 cells assessed as cell growth inhibition after 72 hrs by MTS assay; format: functional, cell-based; settings: HCT-116, 72 h; method in brief: as §1
CCRF-CEM [6] = assay: Inhibition of RNA synthesis in human CCRF-CEM cells assessed as decrease in BrU incorporation by measuring synthesized RNA levels at 5 times IC50 after 24 hrs by propidium iodide staining-based flow cytometric method (reference value: 53.09%); format: functional
[7] = Drug level in human BJ cells at 1 umol/L measured per 5 x 10^5 cells after 1 hr by UPLC-MS/MS analysis; format: ADME, cell-based; settings: 1 µM
CCRF-CEM [8] = assay: Cell cycle arrest in human CCRF-CEM cells assessed as accumulation at S phase at 5 times IC50 after 24 hrs by propidium iodide staining-based flow cytometric analysis (reference value: 44.20%); format: functional
[9] = Drug level in human HCT116 cells at 1 umol/L measured per 5 x 10^5 cells after 3 hrs by UPLC-MS/MS analysis; format: ADME, cell-based; settings: hct-116, 3 h, 1 µM
[10] = Drug level in human BJ cells at 10 umol/L measured per 5 x 10^5 cells after 1 hr by UPLC-MS/MS analysis; format: ADME, cell-based; settings: 10 µM
CCRF-CEM [11] = assay: Cell cycle arrest in human CCRF-CEM cells assessed as accumulation at G2/M phase at 5 times IC50 after 24 hrs by propidium iodide staining-based flow cytometric analysis (reference value: 14.70%); format: functional
CCRF-CEM [12] = assay: Inhibition of mitosis in human CCRF-CEM cells assessed as pH3Ser10 positive cells at 5 times IC50 after 24 hrs by flow cytometric analysis (reference value: 1.74%); format: functional
Hepatitis C virus [13] = assay: Anti-HCV activity against Hepatitis C virus genotype 2a infected in human Huh7 replicon cells after 96 hrs by luciferase reporter gene assay; format: functional, cell-based, Hepacivirus hominis; settings: Huh-7, 96 h
CCRF-CEM [14] = assay: Inhibition of DNA synthesis in human CCRF-CEM cells assessed as decrease in BrdU incorporation by measuring synthesized DNA levels at 5 times IC50 after 24 hrs by propidium iodide staining-based flow cytometric analysis (reference value: 52.66%); format: functional
U2OS = assay: Cytotoxicity against human U2OS cells assessed as cell growth inhibition after 72 hrs by MTS assay; format: functional, cell-based
[15] = Cytotoxicity against mrp-1/mdr-1 overexpressing human CEM-DNR-bulk cells assessed as cell growth inhibition after 72 hrs by MTS assay; format: functional, cell-based
Method in brief: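 Cells were exposed to compound for 3 days, then stained with MTS as a quantitative metabolic read-out.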

HCT-116 [16] = assay: Cytotoxicity against p53 deficient human HCT116 cells assessed as cell growth inhibition after 72 hrs by MTS assay; format: functional, cell-based; settings: HCT-116, 72 h; method in brief: as §1
CCRF-CEM [17] = assay: Induction of apoptosis in human CCRF-CEM cells assessed as accumulation at subG1 phase at IC50 after 24 hrs by propidium iodide staining-based flow cytometric analysis (reference value: 2.32%); format: functional
A549 = assay: Cytotoxicity against human A549 cells assessed as cell growth inhibition after 72 hrs by MTS assay; format: functional, cell-based; settings: A549, 72 h; method in brief: as §1
CCRF-CEM [18] = assay: Cell cycle arrest in human CCRF-CEM cells assessed as accumulation at G2/M phase at IC50 after 24 hrs by propidium iodide staining-based flow cytometric analysis (reference value: 14.70%); format: functional
HepG2 = assay: Cytotoxicity against human HepG2 cells assessed as reduction in cell viability after 72 hrs by XTT assay; format: functional, cell-based; settings: HepG2, 72 h
Method in brief: (§2)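 Cells were incubated with compound for 3 days. Viability was then measured with the XTT tetrazolium assay.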

CCRF-CEM [19] = assay: Inhibition of RNA synthesis in human CCRF-CEM cells assessed as decrease in BrU incorporation by measuring synthesized RNA levels at IC50 after 24 hrs by propidium iodide staining-based flow cytometric method (reference value: 53.09%); format: functional
K562 = assay: Cytotoxicity against human K562 cells assessed as cell growth inhibition after 72 hrs by MTS assay; format: functional, cell-based; settings: K562, 72 h; method in brief: as §1
[20] = Cytotoxicity against human HuH7 cells; format: cell-based, Huh-7
CCRF-CEM [21] = assay: Inhibition of mitosis in human CCRF-CEM cells assessed as pH3Ser10 positive cells after 24 hrs by flow cytometric analysis; format: functional, cell-based
CCRF-CEM [22] = assay: Cell cycle arrest in human CCRF-CEM cells assessed as accumulation at S phase at IC50 after 24 hrs by propidium iodide staining-based flow cytometric analysis (reference value: 44.20%); format: functional
[23] = Drug level in human HCT116 cells at 10 umol/L measured per 5 x 10^5 cells after 3 hrs by UPLC-MS/MS analysis; format: ADME, cell-based; settings: hct-116, 3 h, 10 µM
[24] = Drug level in human BJ cells at 1 umol/L measured per 5 x 10^5 cells after 3 hrs by UPLC-MS/MS analysis; format: ADME, cell-based; settings: 1 µM
CCRF-CEM [25] = assay: Cytotoxicity against human CCRF-CEM cells assessed as cell growth inhibition after 72 hrs by MTS assay
BJ = assay: Cytotoxicity against human BJ cells assessed as cell growth inhibition after 72 hrs by MTS assay; format: cell-based; method in brief: as §1
Hepatitis C virus [26] = assay: Anti-HCV activity against Hepatitis C virus genotype 1b infected in human Huh7 replicon cells after 96 hrs by luciferase reporter gene assay; format: functional, cell-based, Hepacivirus hominis; settings: Huh-7, 96 h
CCRF-CEM [27] = assay: Inhibition of DNA synthesis in human CCRF-CEM cells assessed as decrease in BrdU incorporation by measuring synthesized DNA levels at IC50 after 24 hrs by propidium iodide staining-based flow cytometric analysis (reference value: 52.66%); format: functional
HeLa S3 = assay: Cytotoxicity against human HeLaS3 cells assessed as reduction in cell viability after 72 hrs by XTT assay; format: functional, cell-based; settings: HeLa S3, 72 h; method in brief: as §2
CCRF-CEM [28] = assay: Inhibition of mitosis in human CCRF-CEM cells assessed as pH3Ser10 positive cells at IC50 after 24 hrs by flow cytometric analysis (reference value: 1.74%); format: functional
HL-60 = assay: Cytotoxicity against human HL60 cells assessed as reduction in cell viability after 72 hrs by XTT assay; format: functional, cell-based; settings: HL-60, 72 h; method in brief: as §2
CCRF-CEM [29] = assay: Cell cycle arrest in human CCRF-CEM cells assessed as accumulation at G0/G1 phase at IC50 after 24 hrs by propidium iodide staining-based flow cytometric analysis (reference value: 41.11%); format: functional
[30] = Drug level in human BJ cells at 10 umol/L measured per 5 x 10^5 cells after 3 hrs by UPLC-MS/MS analysis; format: ADME, cell-based; settings: 10 µM
[31] = Drug level in human HCT116 cells at 10 umol/L measured per 5 x 10^5 cells after 1 hr by UPLC-MS/MS analysis; format: ADME, cell-based; settings: hct-116, 1 h, 10 µM
MRC5 = assay: Cytotoxicity against human MRC5 cells assessed as cell growth inhibition after 72 hrs by MTS assay; format: cell-based; settings: MRC5, 72 h; method in brief: as §1

CSc1ncnc2c1c1sccc1n2[C@@H]1O[C@H](CO)[C@@H](O)[C@H]1O
Drug uptake [1]: 105.4 pmol
Activity (CCRF-CEM [2]): 41.28%
Activity (CCRF-CEM [3]): 18.15%
IC50 [4]: 2200 nM
IC50 (HCT-116 [5]): 50 nM
BrU+ cells (%) (CCRF-CEM [6]): 0.16%
Drug uptake [7]: 711.7 pmol
Activity (CCRF-CEM [8]): 38.11%
Drug uptake [9]: 602.8 pmol
Drug uptake [10]: 2298.3 pmol
Activity (CCRF-CEM [11]): 20.61%
pH3Ser10+ cells (%) (CCRF-CEM [12]): 1.03%
EC50 (Hepatitis C virus [13]): 340 nM
BrdU+ cells (%) (CCRF-CEM [14]): 51.49%
IC50 (U2OS): 460 nM
IC50 [15]: 1460 nM
IC50 (HCT-116 [16]): 90 nM
Activity (CCRF-CEM [17]): 10.83%
IC50 (A549): 660 nM
Activity (CCRF-CEM [18]): 21.65%
IC50 (HepG2): 360 nM
BrU+ cells (%) (CCRF-CEM [19]): 1.46%
IC50 (K562): 350 nM
CC50 [20]: > 44400 nM
Activity (CCRF-CEM [21]): Dose-dependent effect
Activity (CCRF-CEM [22]): 34.12%
Drug uptake [23]: 1299 pmol
Drug uptake [24]: 1750.5 pmol
IC50 (CCRF-CEM [25]): 27 nM
IC50 (BJ): 1250 nM
EC50 (Hepatitis C virus [26]): 470 nM
BrdU+ cells (%) (CCRF-CEM [27]): 51.67%
IC50 (HeLa S3): 720 nM
pH3Ser10+ cells (%) (CCRF-CEM [28]): 1.92%
IC50 (HL-60): 510 nM
Activity (CCRF-CEM [29]): 44.14%
Drug uptake [30]: 3161.5 pmol
Drug uptake [31]: 525.5 pmol
IC50 (MRC5): 9010 nM
